From ChEMBL document CHEMBL3525997, “Debrisoquine metabolism and CYP2D expression in marmoset liver microsomes” (Drug Metab Dispos, 2012)

How the values were obtained:
Format in all cases: ADME, Callithrix jacchus
[1] = Drug metabolism in marmoset liver microsomes treated with [14C]debrisoquine at 500 uM after 180 mins by NMR analysis; settings: 3 h
Summary of the method: (§1)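 Large-scale incubation to generate metabolites for structural identification. Pooled marmoset liver microsomal protein 4 mg/ml (batch 1), 6 mM NADPH, 50 mM Tris-HCl pH 7.69, total 35 ml. Reaction started with [14C]debrisoquine to a final concentration of 500 µM and incubated for 180 min.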

[2] = Drug metabolism in marmoset liver microsomes treated with [14C]debrisoquine at 500 uM after 120 mins by LC/MS/MS analysis; settings: 2 h
Summary of the method: (§2)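 Pooled male marmoset liver microsomes (5 mg/ml, batch 1) incubated with [14C]debrisoquine 500 µM, NADPH 6 mM, Tris-HCl 50 mM pH 7.69, 37°C, 120 min. Protein precipitated, supernatant injected on C18 reversed-phase HPLC with 10 mM TFA/acetonitrile linear gradient over 40 min. Detection by UV at 211 nm, radioactivity flow detector, and ESI+ LC-MS/MS with product ion spectra.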

[3] = Drug metabolism in marmoset liver microsomes treated with [14C]debrisoquine at 500 uM after 120 mins by radio-HPLC chromatography; settings: 2 h; summary of the method: as §2
[4] = Drug metabolism in marmoset liver microsomes assessed as 7-hydroxydebrisoquine formation at 500 uM after 180 mins by NMR analysis; settings: 3 h; summary of the method: as §1
[5] = Drug metabolism in marmoset liver microsomes assessed as 4-hydroxydebrisoquine formation at 500 uM after 180 mins by NMR analysis; settings: 3 h; summary of the method: as §1
[6] = Drug metabolism in marmoset liver microsomes assessed as 5-hydroxydebrisoquine formation at 500 uM after 180 mins by NMR analysis; settings: 3 h; summary of the method: as §1
[7] = Drug metabolism in marmoset liver microsomes assessed as 8-hydroxydebrisoquine formation at 500 uM after 180 mins by NMR analysis; settings: 3 h; summary of the method: as §1
[8] = Drug metabolism in marmoset liver microsomes assessed as 6-hydroxydebrisoquine formation at 500 uM after 180 mins by NMR analysis; settings: 3 h; summary of the method: as §1
[9] = Drug metabolism in marmoset liver microsomes assessed as 6,7-hydroxydebrisoquine formation at 500 uM after 180 mins by NMR analysis; settings: 3 h; summary of the method: as §1
[10] = Drug metabolism in marmoset liver microsomes assessed as metabolite MF-1 formation at 500 uM after 120 mins by LC/MS/MS analysis; settings: 2 h; summary of the method: as §2
[11] = Drug metabolism in marmoset liver microsomes assessed as 4-hydroxydebrisoquine formation at 500 uM after 120 mins by radio-HPLC chromatography; settings: 2 h; summary of the method: as §2
[12] = Drug metabolism in marmoset liver microsomes assessed as metabolite MF-1 formation at 500 uM after 120 mins by radio-HPLC chromatography; settings: 2 h; summary of the method: as §2
[13] = Drug metabolism in marmoset liver microsomes assessed as metabolite MF-3 formation at 500 uM after 120 mins by radio-HPLC chromatography; settings: 2 h; summary of the method: as §2
[14] = Drug metabolism in marmoset liver microsomes assessed as 4-hydroxydebrisoquine formation at 500 uM after 120 mins by LC/MS/MS analysis; settings: 2 h; summary of the method: as §2
[15] = Drug metabolism in marmoset liver microsomes assessed as metabolite MF-3 formation at 500 uM after 120 mins by LC/MS/MS analysis; settings: 2 h; summary of the method: as §2

With N=C(N)N1Cc2ccccc2C(O)C1 (stereo not given) the Drug metabolism [1] was “metabolite_detected”, the Drug metabolism [2] was “metabolite_detected” and the Drug metabolism [3] was “metabolite_detected”.
For N=C(N)N1CCc2cc(O)ccc2C1, the Drug metabolism [1] was “metabolite_detected”.
With N=C(N)N1CCc2ccccc2C1.O=S(=O)(O)O the Drug metabolism [4] was “metabolite_detected”, the Drug metabolism [5] was “metabolite_detected” and the Drug metabolism [6] was “metabolite_detected”. The Drug metabolism [7] was “metabolite_detected”, the Drug metabolism [8] was “metabolite_detected” and the Drug metabolism [9] was “metabolite_detected”.
For N=C(N)N1CCc2cc(O)c(O)cc2C1, the Drug metabolism [1] was “metabolite_detected”.
In the case of N=[14C](N)N1CCc2ccccc2C1, the Drug metabolism [10] is reported as “metabolite_detected”, the Drug metabolism [11] is reported as “metabolite_detected” and the Drug metabolism [12] is reported as “metabolite_detected”. For the same molecule, the Drug metabolism [13] was “metabolite_detected”, the Drug metabolism [14] was “metabolite_detected” and the Drug metabolism [15] was “metabolite_detected”.
With N=C(N)N1CCc2ccc(O)cc2C1 the Drug metabolism [1] was “metabolite_detected”.
For N=C(N)N1CCc2cccc(O)c2C1, the Drug metabolism [1] was “metabolite_detected”.
With N=C(N)N1CCc2c(O)cccc2C1 the Drug metabolism [1] was “metabolite_detected”.
